Shown are actives, neighbours in structure and some others; about 1.5% of the full set was active somewhere.
CXCR6 block: CXCR6 receptor inhibitors, primary screen, cell-based, beta-arrestin, luminescence, CHO-K1 PathHunter, 1536-well; C-X-C chemokine receptor type 6 (Homo sapiens), O00574; inhibition, % at 20 µM; hit rate 0.36% among 360,000; AID 602244, 2012; in the data active = inhibition above about 34%, passing the limit was not always enough;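 note: antagonist mode with CXCL16 agonist at 10 nM final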
EBI2 antag: EBI2 receptor antagonists, beta-arrestin recruitment, primary screen, cell-based, luminescence, 7a,25-OHC stimulation, uHTS; AID 651636, 2012; 7a,25-OHC stimulated; inhibition, % at 5 µM; hit rate 0.81% among 360,000; G-protein coupled receptor 183 (Homo sapiens), P32249; in the data active = inhibition above about 38%;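 note: enzyme fragment complementation signal reports receptor beta-arrestin coupling in cells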
Target sequence (P32249 whole entry, looked up, the tested form may be a part): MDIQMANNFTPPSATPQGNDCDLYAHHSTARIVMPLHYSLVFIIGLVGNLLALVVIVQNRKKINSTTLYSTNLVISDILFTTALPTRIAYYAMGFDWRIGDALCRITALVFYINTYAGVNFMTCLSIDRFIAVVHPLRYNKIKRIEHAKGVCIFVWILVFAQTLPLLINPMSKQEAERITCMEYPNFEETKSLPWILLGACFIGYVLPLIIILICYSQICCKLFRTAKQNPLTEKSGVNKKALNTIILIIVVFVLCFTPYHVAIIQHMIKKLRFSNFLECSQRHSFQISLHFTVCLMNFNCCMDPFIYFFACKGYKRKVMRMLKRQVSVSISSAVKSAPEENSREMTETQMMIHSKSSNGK
CCR6 antagonist: CCR6 receptor antagonists, primary screen, cell-based, CHO-K1, luminescence, beta-arrestin, uHTS; C-C chemokine receptor type 6 (Homo sapiens), P51684; CHO-K1 CCR6 PathHunter beta-arrestin, CCL20-stimulated; inhibition, % at 20 µM; hit rate 0.49% among 340,000; AID 493098, 2011;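 active = compounds whose inhibition of the agonist-driven luminescence signal at 20 µM reaches about 50%, limit read from the data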;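 note: cells stimulated with CCL20 at 14 nM final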
Target sequence (P51684 whole entry, looked up): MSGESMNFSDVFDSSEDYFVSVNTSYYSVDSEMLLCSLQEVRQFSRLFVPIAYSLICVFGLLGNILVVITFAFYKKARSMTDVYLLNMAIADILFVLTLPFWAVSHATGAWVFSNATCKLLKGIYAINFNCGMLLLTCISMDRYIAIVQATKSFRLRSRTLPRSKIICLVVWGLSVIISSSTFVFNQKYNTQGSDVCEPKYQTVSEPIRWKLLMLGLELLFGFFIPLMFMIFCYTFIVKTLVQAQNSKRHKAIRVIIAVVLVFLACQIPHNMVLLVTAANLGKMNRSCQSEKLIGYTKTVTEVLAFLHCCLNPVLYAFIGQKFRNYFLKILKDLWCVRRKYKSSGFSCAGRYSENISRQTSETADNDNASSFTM
APJ ag: agonists of human apelin receptor APJ, primary screen, CHO-K1 cells, PathHunter beta-arrestin, luminescence. activation, % at 20 µM. P35414. AID 2520, 2010. 0% DMSO wells, 100% apelin. hit rate 0.11% among 330,000;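 active = activation more than six SD over the plate average, tested at 20 µM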
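system = engineered CHO-K1 APJ arrestin reporter cells | input = 1000 cells per well | timing = overnight seeding, 90 min compound at 25 °C, 1 h detection | measured by = enzyme-fragment complementation luminescence | read-out = beta-arrestin recruitment to APJ as agonist activity, luminescent signal | control set = negative DMSO alone, positive Apelin-13 at 10 nM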
APJ antagonist: antagonists of human apelin receptor APJ, primary screen, CHO-K1 cells, beta-arrestin complementation, luminescence | inhibition, % at 20 µM | AID 2521, 2010 | hit rate 0.32% among 330,000 | P35414;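 active = inhibition above about 40% at 20 µM, limit read from the data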;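 note: cells challenged with 10 nM apelin-13 agonist together with compound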
EBI2 antag conf: EBI2 antagonist hit retest, beta-arrestin, confirmation, cell-based, single concentration, luminescence, 7a,25-OHC stimulation | shares compounds with EBI2 antag | inhibition, % at 5 µM | hit rate 29% among 2,400 | 7a,25-OHC antagonism;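 active = inhibition of at least 50%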
EBI2 agonist: EBI2 agonist activity of antagonist hits, confirmation, counter-screen for EBI2 antagonist project, cell-based, single concentration, agonist mode, luminescence | activation, % at 5 µM | 2,400 tested, under 10 active | shares compounds with EBI2 antag | EBI2-expressing cells, 60 min; 0% vehicle, 100% 7α,25-dihydroxycholesterol control;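 active = activation of at least 50%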
bGal counter: E. coli beta-galactosidase enzyme inhibition, confirmation, counter-screen for EBI2 antagonist project, biochemical, luminescence, single concentration; AID 652176, 2013; inhibition, % at 5 µM; shares compounds with EBI2 antag; hit rate 1% among 2,400; purified beta-galactosidase, luminescent Galacton Star, 15 min;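 active = replicate-average signal at least 3 plate SD below neutral wells, shown as high inhibition, flagging enzyme-inhibiting false positives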;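 note: higher means stronger loss of beta-gal luminescence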
Hits are given with their value; 0 = inactive; - = not tested or not shown.

SMILES | CXCR6 block | EBI2 antag | CCR6 antagonist | APJ ag | APJ antagonist | EBI2 antag conf | EBI2 agonist | bGal counter
COc1ccc(/C=C2/C(=O)ON=C2C)cc1Cl | 0 | 0 | 0 | 0 | 0 | - | - | -
N#Cc1ccc(/C=N/NC(=S)Nc2ccc(S(=O)(=O)N3CCOCC3)cc2)cc1 | 0 | 54 | 0 | 0 | 0 | 0 | 0 | 0
COc1ccc(OC)c(C(=O)c2ccc(C(=O)Nc3ccccc3)cc2)c1 | 0 | 0 | 0 | 0 | 0 | - | - | -
O=C(OCn1nnc2ccccc2c1=O)c1ccc(Br)o1 | 0 | 0 | 0 | 0 | 0 | - | - | -
COc1ccc(NC(C)=O)cc1NC(=O)CN1CCN(S(=O)(=O)c2ccc(C(C)C)cc2)CC1 | 0 | 0 | 0 | 0 | 0 | - | - | -
COc1ccc(-n2nnnc2C(c2ccccc2)N2CCN(C/C=C/c3ccccc3)CC2)cc1 (stereo not drawn) | 0 | 53 | - | - | - | 0 | 0 | 0
CC1CC(C)CN(c2ncc3c(n2)CC(c2ccc(Cl)cc2)CC3=O)C1 (stereo not drawn) | 0 | 57 | 0 | 0 | 0 | 0 | 0 | 0
CCOC(=O)c1ccc(NC(=O)c2nc(SC)ncc2Cl)cc1 | 0 | 0 | 0 | 0 | 0 | - | - | -
O=C(/C=C/c1ccc(Cl)cc1)NCc1cccs1 | 0 | 53 | 0 | 0 | 0 | 53 | 0 | 0
Cn1cccc1Cc1nnc(SCC(=O)Nc2ccc(F)cc2)n1CCc1ccccc1 | 0 | 51 | 0 | 0 | 0 | 0 | 0 | 0
COc1ccc(C(=O)/C=C/c2ccccc2F)c(OC(=O)c2ccc([N+](=O)[O-])cc2)c1 | 0 | 0 | 0 | 0 | 0 | - | - | -
O=C(CSc1ccc(Cl)cc1)N1CCN(c2ncc(C(F)(F)F)cc2Cl)CC1 | 0 | 84 | 0 | 0 | 0 | 70 | 0 | 0
O=C(CSc1nnc(COc2ccc(F)cc2)o1)N1c2ccccc2CCc2ccccc21 | 0 | 51 | 0 | 0 | 0 | 0 | 0 | 0
COc1ccc(C(=O)/C=C/c2ccc(C)cc2)c(OC(=O)c2ccc([N+](=O)[O-])cc2)c1 | 0 | 82 | 0 | 0 | 0 | 0 | 0 | 0
CC1(C)C2CC=C(/C=N/NC(=S)Nc3cccnc3)C1C2 (stereo not drawn) | 0 | 0 | 0 | 0 | 0 | - | - | -
CCN(CC)S(=O)(=O)c1ccc(C(=O)C(C#N)c2ccccn2)cc1 (stereo not drawn) | 0 | 0 | 0 | 0 | 0 | - | - | -
COCC(=O)Nc1ccc2c(c1)[C@@H]1C[C@H](CC(=O)NCc3ccccc3)O[C@@H](CO)[C@@H]1O2 | 0 | 0 | - | - | - | - | - | -
Nc1ccccc1N=Cc1ccc(-c2cccc(Cl)c2)o1 | 0 | 42 | 0 | 0 | 0 | 0 | 0 | 0
CCCOc1ccc(C(=O)N2CCN(c3ccc(N)cc3Cl)CC2)cc1 | 0 | 70 | 0 | 0 | 0 | 52 | 0 | 0
CC(C(=O)NCc1ccco1)n1nc(-c2ccccc2)c2cc(Cl)ccc21 (stereo not drawn) | 0 | 0 | 0 | 0 | 0 | - | - | -
Cc1oc2c(c(=O)c1C)C(=O)CC(c1ccccc1)C2 (stereo not drawn) | 0 | 0 | 0 | 0 | 0 | - | - | -
O=C1NC(Cc2ccc(O)cc2)c2nc3ccccc3c(=O)n2-c2ccccc21 (stereo not drawn) | - | - | - | 0 | 0 | - | - | -
CCOc1ccc(OCC)c(NC(=O)CN(c2ccc(OC)cc2)S(=O)(=O)c2c(C)noc2C)c1 | 0 | 69 | 0 | 0 | 0 | 0 | 0 | 0
O=C1NN=C(c2ccc(Cl)cc2)CC1c1cccc(Br)c1 (stereo not drawn) | 0 | 0 | 0 | 0 | 0 | - | - | -
O=C(NCC(c1ccccc1Cl)N1CCCC1)C1CCN(C(=O)Nc2ccccc2)CC1 (stereo not drawn) | 0 | 53 | 0 | 0 | 0 | 0 | 0 | 0
SMILES | CXCR6 block | EBI2 antag | CCR6 antagonist | APJ ag | APJ antagonist | EBI2 antag conf | EBI2 agonist | bGal counter
COc1ccc(/C=C/c2c(-c3ccc(OC)cc3)sc3ccc(N4CCOCC4)cc23)cc1 | 0 | 50 | 0 | 0 | 0 | 0 | 0 | 0
CCOC(=O)C1CCN(C(=O)c2cc3cc(C)ccc3[nH]2)CC1 | 0 | 85 | 0 | 0 | 0 | 67 | 0 | 0
COc1ccc(NC(=O)c2ccc(COCC(F)(F)C(F)F)cc2)cc1 | 0 | 44 | 0 | 0 | 0 | 0 | 0 | 0
O=C(c1ccco1)N1CCN(S(=O)(=O)c2cccs2)CC1 | 0 | 0 | 0 | 0 | 0 | - | - | -
COc1ccc(OCC(O)CNC(=O)c2ccc(Br)cc2)cc1 (stereo not drawn) | 0 | 53.5 | 0 | 0 | 0 | 0 | 0 | 0
COc1ccc(OC)c(-c2csc(N(CC3CCCO3)C(=O)C3CCCCC3)n2)c1 (stereo not drawn) | 0 | 0 | 0 | 0 | 0 | - | - | -
COc1ccc(-n2c(Cc3cccn3C)nnc2SCC(=O)Nc2cccc(Cl)c2)cc1 | 0 | 47 | 0 | 0 | 0 | 0 | 0 | 0
CCOc1ccc(C(=O)C2CCN(C(=O)c3ccc([N+](=O)[O-])cc3)CC2)cc1 | 0 | 84 | 0 | 0 | 0 | 53 | 0 | 0
CCCc1cc(=O)oc2cc(OCC(=O)N3CC[C@@]4(O)CCCC[C@H]4C3)ccc12 | 0 | 0 | - | - | - | - | - | -
C/C(=N\NC(=O)C1CCCN(S(=O)(=O)c2ccccc2)C1)c1ccncc1 (stereo not drawn) | 0 | 0 | 0 | 0 | 0 | - | - | -
COc1cc(-c2nnc(SCc3ccccc3Cl)o2)cc(OC)c1OC | 0 | 0 | 0 | 0 | 0 | - | - | -
COC(=O)c1ccc(Oc2ccc(S(=O)(=O)N3CCCCC3)cc2N)cc1 | 0 | 35 | 0 | 0 | 0 | 0 | 0 | 0
Cn1c(C(=O)NC2CCCCC2)cc2sccc21 | 0 | 0 | 0 | 0 | 0 | - | - | -
CC(C)Cc1nc2sc3c(NCc4ccco4)ncnc3c2c2c1COC(C)(C)C2 | 0 | 47 | 0 | 0 | 0 | 0 | 0 | 0
C=CCN1C(=O)NC(c2ccc(OC)cc2)(C(F)(F)F)S/C1=C(\C#N)c1nnc(N2CCOCC2)n1-c1ccccc1 (stereo not drawn) | 0 | 68 | 0 | 0 | 0 | 69 | 0 | 0
O=C(/C=C/c1ccc(Cl)cc1)N1CCN(c2c(Cl)cccc2[N+](=O)[O-])CC1 | 0 | 98 | 0 | 0 | 0 | 91 | 0 | 0
Cc1oc2c(c1C(=O)c1ccc(Cl)cc1)C(=O)C(=O)c1ccccc1-2 | 0 | 0 | 0 | - | - | - | - | -
